MC4R ag barr: MC4R agonists recruiting beta-arrestin, primary screen, cell-based, luminescence, agonist arm of biased-ligand search. Melanocortin receptor 4 (Homo sapiens), P32245. U2OS MC4R beta-arrestin complementation; percent of melanotan II response, DMSO zero. activation, % at 8.9 µM. actives 0.98% (n = 360,000);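 active = activation above a per-plate cutoff, the mean activation of sample wells on that plate plus 3 SD, cut at about 8% in these data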
Target sequence (P32245 whole entry, looked up): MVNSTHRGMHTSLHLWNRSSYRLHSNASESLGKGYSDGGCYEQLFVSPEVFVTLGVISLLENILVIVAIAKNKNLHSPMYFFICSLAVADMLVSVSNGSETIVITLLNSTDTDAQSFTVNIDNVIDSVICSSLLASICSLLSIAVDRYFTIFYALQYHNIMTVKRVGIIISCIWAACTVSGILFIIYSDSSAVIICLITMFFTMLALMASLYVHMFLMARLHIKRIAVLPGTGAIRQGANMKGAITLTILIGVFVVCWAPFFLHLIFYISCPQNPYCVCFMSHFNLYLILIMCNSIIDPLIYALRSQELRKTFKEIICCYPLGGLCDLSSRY
H9c2 TAG inh: inhibitors of triacylglycerol accumulation, primary screen, cell-based, uHTS, fluorescence, H9c2; actives 0.66% (n = 230,000); H9c2 cells, Nile Red lipid (TAG) fluorescence; cells loaded with 200 µM oleic acid; inhibition, % at 12.5 µM; AID 651582, 2012;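 active = pattern-corrected inhibition of lipid staining of at least 50% with the nuclear-stain viability signal not falling by more than 50%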
Tb MetRS inh: T. brucei MetRS inhibitors, primary screen, biochemical, luminescence. methionyl-tRNA synthetase (Trypanosoma brucei brucei). purified T. brucei MetRS, ATP depletion, Kinase-Glo luminescence. inhibition, % at 11.9 µM. actives 0.4% (n = 360,000);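 active = inhibition above a per-plate cutoff of the control wells' mean inhibition plus 3 SD, cut at about 5.5% in these data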
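Assay system: T. brucei methionyl-tRNA synthetase, purified | Medium: HEPES buffer with MgCl2, KCl, DTT, spermine, BSA, pyrophosphatase | Compound: 11.9 µM single point | Incubation: 15 min enzyme-compound preincubation, 2 h reaction, 10 min detection, 25 °C | Measured by: Kinase-Glo luciferase luminescence reporting remaining unconsumed ATP | Measure: % inhibition normalized to control-well medians | Replication: Singlicate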
aDG glyco up: activators of alpha-DG glycosylation, primary screen, uHTS, Pro5-aDG cells, AlphaScreen; actives 0.22% (n = 360,000); activation, % at 10 µM; AID 624168, 2012; alpha-DG glycosylation AlphaScreen (IIH6); 0% Pro5, 100% B10-LARGE cell signal;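 active = activation of at least 8% versus controls, or a plate z-score of at least 8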;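 also: Pro5 are CHO cells carrying HIG-tagged alpha-DG that lacks glycosylation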
NTR1 ag: agonists of human NTR1, primary screen, imaging, U2OS cells, beta-arrestin-GFP, high content; actives 0.17% (n = 330,000); activation, % at 20 µM; NTR1-U2OS beta-arrestin-GFP spot imaging, agonist mode; AID 493036, 2011; Neurotensin receptor type 1 (Homo sapiens), P30989;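 active = activation at or above 40% of the spot to cytoplasm intensity ratio, with at least 20 cells analyzed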
MC4R antag cAMP: MC4R antagonists of cAMP signaling, primary screen, cell-based, TR-FRET, antagonist arm of biased-ligand search | MC4R-expressing cells, MTII-stimulated cAMP, LANCE TR-FRET | inhibition, % at 6.5 µM | actives 0.48% (n = 360,000);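 active = inhibition above its plate's cutoff, the mean of tested wells on that plate plus 3 SD, cut at about 29% in these data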
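Assay system: U2OS cells stably expressing human melanocortin 4 receptor (MC4R) / Dosing: 6.5 µM / Timing: compound 30 min, challenge 1 h, detection 1 h / Measured by: Eu-cAMP/anti-cAMP TR-FRET, emission 671 nm / Replicates: singlicate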
TbMetRS confirm: T. brucei MetRS inhibitors, confirmation, biochemical, luminescence. shares compounds with Tb MetRS inh. inhibition, % at 11.9 µM. actives 93% (n = 1,400). T. brucei MetRS enzyme, luminescence (ATP depletion); in the data active = inhibition above about 7%
Jurkat cytotox: Jurkat T cell cytotoxicity, cytotoxicity control for T. brucei MetRS inhibitor project, luminescence, high throughput; Jurkat cells viability, ATP luminescence; AID 624413, 2012; inhibition, % at 8.3 µM; shares compounds with Tb MetRS inh; actives 12% (n = 1,400); in the data active = inhibition above about 15%
TbMetRS FP orth: T. brucei MetRS inhibitors, orthogonal assay for T. brucei MetRS inhibitor project, biochemical, fluorescence polarization | shares compounds with Tb MetRS inh | purified T. brucei MetRS | inhibition, % at 11.9 µM | actives 44% (n = 1,400); in the data active = inhibition above about 17%
Hits are given with their value; i = inactive; nt = not tested or not shown. An excerpt weighted towards active compounds, which were near 2.4% of everything screened.

SMILES	MC4R ag barr	H9c2 TAG inh	Tb MetRS inh	aDG glyco up	NTR1 ag	MC4R antag cAMP	TbMetRS confirm	Jurkat cytotox	TbMetRS FP orth
CC(=O)Oc1ccc(/C=C(\NC(=O)c2cccc(Br)c2)C(=O)Nc2ccc(C(=O)O)cc2)cc1	i	i	6.2	i	i	i	12.0	i	i
CN(CCc1nc2ccccc2[nH]1)Cc1nc(CC2CC2)no1	i	i	i	i	i	i	nt	nt	nt
Cc1c(CC(=O)NCC(=O)NCC(=O)N[C@@H](Cc2ccccc2)C(=O)O)c(=O)oc2c(C)c(O)ccc12	i	nt	i	i	nt	i	nt	nt	nt
C=CCN1C(=O)C2C(C(=O)NC3CCCC3)C3(C)C=CC2(O3)C1C(=O)NC1CCCC1 (configuration not stated)	i	nt	i	i	i	i	nt	nt	nt
CCC12CC1(C(=O)OC)C(=O)N1CCc3c([nH]c4ccccc34)C12 (configuration not stated)	nt	nt	i	i	nt	nt	nt	nt	nt
O=C(C[C@H]1C=C[C@@H](NC(=O)c2ccncc2)[C@@H](CO)O1)NCC1CC1	nt	nt	i	i	nt	nt	nt	nt	nt
O=C(NN1C(=O)/C(=C/c2ccc(O)cc2)SC1=S)c1ccccc1O	i	nt	43.9	i	i	i	58.4	i	33.1
O=C(c1ccco1)N1CCN(C(=O)c2ccc(COc3ccc(Cl)cc3Cl)o2)CC1	i	i	5.9	i	i	i	16	i	i
N#CCCN(Cc1ccccc1)C(C(=O)NC1CCCCC1)c1cc2ccccc2o1 (configuration not stated)	nt	nt	i	i	nt	nt	nt	nt	nt
COC(=O)[C@]12CCCCC=C1N(Cc1ccco1)C(=O)[C@H](CC(=O)N1CCOCC1)C2	nt	nt	i	i	nt	nt	nt	nt	nt
Cc1nn(C(=O)c2cc3sccc3[nH]2)c(C)c1C	i	nt	9.2	i	i	i	16.7	i	i
Cc1ccc2[nH]c3c(NCc4ccco4)ncnc3c2c1	i	nt	45	4.7	i	i	54	28	26
Cc1nnc(NCc2cccc(Cl)c2)c2ccccc12	i	nt	12.1	i	i	i	18.7	i	i
CCC1CCCN1Cn1cnc2c([nH]c3ccc(Cl)cc32)c1=O (configuration not stated)	i	nt	5.8	i	i	i	18	i	i
COc1ccc(CN(C)C(=O)[C@H]2O[C@@H](n3cnc4c(N)ncnc43)[C@H](O)[C@@H]2O)cc1OC	nt	nt	i	i	nt	nt	nt	nt	nt
O=C(c1ccc(Cl)cc1)c1c[nH]c(C(=O)NNc2cccc(Cl)n2)c1	8.3	i	22.1	i	i	i	28.3	i	i
COc1ccc(-c2cc(C(=O)NCc3ccc(Cl)cc3)no2)cc1OC	i	nt	i	i	i	i	nt	nt	nt
CN(c1ccccc1)S(=O)(=O)c1cccc(NC(=O)c2cc3ccccc3oc2=O)c1	i	i	i	i	i	i	nt	nt	nt
COC(=O)c1sccc1-n1cc2c(c1-c1ccccc1)c(=O)n(C)c(=O)n2C	nt	nt	i	i	nt	nt	nt	nt	nt
CCNC(=O)c1c(NC(=O)C2COc3ccccc3O2)sc2c1CCCC2 (configuration not stated)	i	i	i	i	i	i	nt	nt	nt
COCCn1c(C)cc(/C=C2\NC(=S)N(C)C2=O)c1C	i	nt	i	i	i	i	nt	nt	nt

Source: PubChem
